Source: ChEMBL document CHEMBL4041513, “In silico identification, design and synthesis of novel piperazine-based antiviral agents targeting the hepatitis C virus helicase” (Eur J Med Chem, 2017)

Experiments:
[1] = Cytotoxicity against human HuH5.2 cells assessed as reduction in cell viability after 72 hrs by MTS assay; type: cell-based, Huh-5-2
In short: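 Huh 5-2 cells carrying the genotype 1b I389luc-ubi-neo/NS3-3'/5.1 replicon were seeded at 6 500 cells/well in medium without Geneticin one day ahead. Compounds (DMSO stock) were added as 1:5 four-step or 1:2 eight-step dilutions for 72 h at 37 °C.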

Hepatitis C virus = assay: Antiviral activity against HCV genotype 1b infected in human HuH5.2 cells with persistent I389luc-ubi-neo/NS3-3'/5.1 replicon after 72 hrs by luciferase reporter gene assay; type: functional, cell-based, Hepacivirus hominis; conditions: Huh-5-2, 72 h
In short: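 Huh 5-2 cells carrying the genotype 1b I389luc-ubi-neo/NS3-3'/5.1 replicon were seeded at 6 500 cells/well in Geneticin-free DMEM/10% FCS and left overnight. Compounds from DMSO stocks were added in a four-step 1-to-5 series for the first screen or an eight-step 1-to-2 series for dose-response curves, then 72 h at 37 °C. Luciferase luminescence after lysis, as % of untreated controls, gave EC50; mean of ≥2 experiments.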

[2] = Selectivity index, ratio of CC50 for human HuH5.2 cells to EC50 for HCV genotype 1b infected in human HuH5.2 cells with persistent I389luc-ubi-neo/NS3-3'/5.1 replicon
[3] = Inhibition of HCV NS3 helicase DNA unwinding activity using fluorescent DNA substrate by molecular beacon assay; parameters: species or system Hepacivirus hominis
In short: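 Molecular beacon unwinding reaction: 25 mM MOPS pH 6.5, 1.25 mM MgCl2, 5% DMSO, 5 µg/ml BSA, 0.01% Tween20, 0.05 mM DTT, 5 nM fluorescent DNA substrate, 12.5 nM NS3h, 1 mM ATP. Duplicate two-fold dilutions spanned 1 mM to 0.78 µM. Data normalised to no-inhibitor and no-enzyme controls; IC50 from variable-slope Hill fit.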

CC(C)(C)c1ccc(C(=O)Oc2ccc3c(-c4ccccc4C(=O)O)c4ccc(=O)cc-4oc3c2)cc1
CC50 at 72 h [1]: > 102 µM
EC50 (Hepatitis C virus): > 102 µM
EC90 (Hepatitis C virus): > 102 µM

O=S(=O)(NCCCN1CCN(CCCNS(=O)(=O)c2cccc(Cl)c2)CC1)c1cccc(Cl)c1
Ratio CC50/EC50 [2]: >2.4
CC50 at 72 h [1]: > 182 µM
EC50 (Hepatitis C virus): 76.9 µM
EC90 (Hepatitis C virus): 173 µM

O=C1NC(=O)/C(=C\c2ccc(-c3ccc(Cl)cc3Cl)o2)S1
Ratio CC50/EC50 [2]: 2.5
CC50 at 72 h [1]: 33.4 µM
EC50 (Hepatitis C virus): 13.2 µM

Cc1ccc(S(=O)(=O)NCCCN2CCN(CCCNS(=O)(=O)c3ccc(Cl)cc3)CC2)cc1
Ratio CC50/EC50 [2]: 4.9
CC50 at 72 h [1]: 48.8 µM
EC50 (Hepatitis C virus): 9.93 µM
EC90 (Hepatitis C virus): 36 µM

O=S(=O)(NCCCN1CCCCC1)c1ccc(Cl)cc1
Ratio CC50/EC50 [2]: 2.3
CC50 at 72 h [1]: 145 µM
EC50 (Hepatitis C virus): 61.9 µM

Cc1ccc(S(=O)(=O)NCCN2CCN(CCNS(=O)(=O)c3ccc(C)cc3)CC2)cc1
CC50 at 72 h [1]: > 104 µM
EC50 (Hepatitis C virus): > 104 µM
EC90 (Hepatitis C virus): > 104 µM

O=[N+]([O-])c1ccc(S(=O)(=O)NCCN2CCN(CCNS(=O)(=O)c3ccc([N+](=O)[O-])cc3)CC2)cc1
Ratio CC50/EC50 [2]: >10.6
CC50 at 72 h [1]: > 184 µM
EC50 (Hepatitis C virus): 17.4 µM

COc1ccc(S(=O)(=O)NCCN2CCN(CCNS(=O)(=O)c3ccc(OC)c(OC)c3)CC2)cc1OC
Ratio CC50/EC50 [2]: >1
CC50 at 72 h [1]: > 87.3 µM
EC50 (Hepatitis C virus): 85.8 µM
EC90 (Hepatitis C virus): > 87.3 µM

COc1ccc(C(=O)C2=C(O)C(=O)N(c3cnoc3C)C2c2ccc(C(C)(C)C)cc2)cc1OC (stereo unspecified)
Ratio CC50/EC50 [2]: >1.8
CC50 at 72 h [1]: > 105 µM
EC50 (Hepatitis C virus): 57.2 µM

CCC[C@H](NC(=O)[C@@H]1[C@H]2CCC[C@H]2CN1C(=O)[C@@H](NC(=O)[C@@H](NC(=O)c1cnccn1)C1CCCCC1)C(C)(C)C)C(=O)C(=O)NC1CC1
Ratio CC50/EC50 [2]: 58.8

CC(C)(C)c1ccc(S(=O)(=O)NCCCN2CCN(CCCNS(=O)(=O)c3ccccc3)CC2)cc1
Ratio CC50/EC50 [2]: 5.5
CC50 at 72 h [1]: 20.5 µM
EC50 (Hepatitis C virus): 3.74 µM

Cc1ccc2nc(N3C(=O)C(O)=C(C(=O)c4cc5ccccc5o4)C3c3cccc(Oc4ccccc4)c3)sc2c1 (stereo unspecified)
Ratio CC50/EC50 [2]: >2.1
CC50 at 72 h [1]: > 89.5 µM
EC50 (Hepatitis C virus): 41.8 µM
EC90 (Hepatitis C virus): > 89.5 µM

O=S(=O)(NCCCN1CCN(CCCNS(=O)(=O)c2cccc3ccccc23)CC1)c1cccc2ccccc12
IC50 [3]: > 1000 µM
CC50 at 72 h [1]: > 172 µM
EC50 (Hepatitis C virus): > 172 µM
EC90 (Hepatitis C virus): > 172 µM

COc1ccc(S(=O)(=O)NCCC(=O)N2CCN(C(=O)CCNS(=O)(=O)c3ccc(OC)c(OC)c3)CC2)cc1OC
CC50 at 72 h [1]: > 159 µM
EC50 (Hepatitis C virus): > 159 µM
EC90 (Hepatitis C virus): > 159 µM

O=S(=O)(NCCN1CCN(CCNS(=O)(=O)c2ccccc2)CC1)c1ccccc1
CC50 at 72 h [1]: > 110 µM
EC50 (Hepatitis C virus): > 110 µM

O=[N+]([O-])c1ccc(S(=O)(=O)NCCCN2CCN(CCCNS(=O)(=O)c3ccc([N+](=O)[O-])cc3)CC2)cc1
Ratio CC50/EC50 [2]: 4.4
CC50 at 72 h [1]: 77.4 µM
EC50 (Hepatitis C virus): 18.1 µM
EC90 (Hepatitis C virus): 61.1 µM

COc1ccc(S(=O)(=O)NCCCN2CCN(CCCNS(=O)(=O)c3ccc(OC)cc3)CC2)cc1
CC50 at 72 h [1]: > 92.5 µM
EC50 (Hepatitis C virus): > 92.5 µM
EC90 (Hepatitis C virus): > 92.5 µM

O=S(=O)(NCCCN1CCN(CCNS(=O)(=O)c2ccccc2)CC1)c1ccccc1
Ratio CC50/EC50 [2]: >3.1
CC50 at 72 h [1]: > 214 µM
EC50 (Hepatitis C virus): 69.2 µM
EC90 (Hepatitis C virus): 212 µM

COc1ccc(OC)c(S(=O)(=O)NCCCN2CCN(CCCNS(=O)(=O)c3cc(OC)ccc3OC)CC2)c1
CC50 at 72 h [1]: > 83.2 µM
EC50 (Hepatitis C virus): > 83.2 µM
EC90 (Hepatitis C virus): > 83.2 µM

COc1ccc(OC)c(S(=O)(=O)NCCN2CCN(CCNS(=O)(=O)c3cc(OC)ccc3OC)CC2)c1
CC50 at 72 h [1]: > 87.3 µM
EC50 (Hepatitis C virus): > 87.3 µM

O=S(=O)(NCCCN1CCN(CCCNS(=O)(=O)c2ccc(Cl)cc2)CC1)c1ccccc1
Ratio CC50/EC50 [2]: 4.1
CC50 at 72 h [1]: 81.5 µM
EC50 (Hepatitis C virus): 19.9 µM
EC90 (Hepatitis C virus): > 64 µM

O=C(NCCCN1CCN(CCCNC(=O)c2ccc(Cl)cc2)CC1)c1ccc(Cl)cc1
CC50 at 72 h [1]: > 209 µM
EC50 (Hepatitis C virus): > 209 µM
EC90 (Hepatitis C virus): > 209 µM

Cc1ccc(S(=O)(=O)NCCCN2CCN(CCCNS(=O)(=O)c3ccc(C(C)(C)C)cc3)CC2)cc1
Ratio CC50/EC50 [2]: 4.2
CC50 at 72 h [1]: 14.6 µM
EC50 (Hepatitis C virus): 3.5 µM
EC90 (Hepatitis C virus): 9.44 µM

O=c1nc2n(-c3cccc(Br)c3)c3ccccc3cc-2c(=O)[nH]1
Ratio CC50/EC50 [2]: >1.6
CC50 at 72 h [1]: > 136 µM
EC50 (Hepatitis C virus): 81.7 µM

CC(CC(=O)O)CC(=O)Nc1cccnc1 (stereo unspecified)
CC50 at 72 h [1]: > 225 µM
EC50 (Hepatitis C virus): > 225 µM
EC90 (Hepatitis C virus): > 225 µM

O=S(=O)(NCCNc1ccc(NCCNS(=O)(=O)c2ccc(Cl)cc2)cc1)c1ccc(Cl)cc1
Ratio CC50/EC50 [2]: 1.8
CC50 at 72 h [1]: 22 µM
EC50 (Hepatitis C virus): 12.1 µM

COc1ccc(S(=O)(=O)NCCN2CCN(CCNS(=O)(=O)c3ccc(OC)cc3)CC2)cc1
CC50 at 72 h [1]: > 97.5 µM
EC50 (Hepatitis C virus): > 97.5 µM
EC90 (Hepatitis C virus): > 97.5 µM
